Experimental data pooled from the literature.
Compare with care: the assays were run in different laboratories.
FLT3 K663Q: Receptor-type tyrosine-protein kinase FLT3 (FLT3, Homo sapiens, UniProt P36888, K663Q)
FLT3 D835V/ITD: Receptor-type tyrosine-protein kinase FLT3 (FLT3, Homo sapiens, UniProt P36888, D835V/ITD)
FLT3 autoinhibited: Receptor-type tyrosine-protein kinase FLT3, autoinhibited (FLT3, Homo sapiens, UniProt P36888)
FLT3: Receptor-type tyrosine-protein kinase FLT3 (FLT3, Homo sapiens, UniProt P36888)
FLT3 R834Q: Receptor-type tyrosine-protein kinase FLT3 (FLT3, Homo sapiens, UniProt P36888, R834Q)
FLT3 N841I: Receptor-type tyrosine-protein kinase FLT3 (FLT3, Homo sapiens, UniProt P36888, N841I)
FLT3 D835V: Receptor-type tyrosine-protein kinase FLT3 (FLT3, Homo sapiens, UniProt P36888, D835V)
FLT3 D835Y: Receptor-type tyrosine-protein kinase FLT3 (FLT3, Homo sapiens, UniProt P36888, D835Y)

| SMILES | target | read-out | technique | tested at | remaining binding [%] |
| --- | --- | --- | --- | --- | --- |
| CN(CCCC(F)(F)F)c1nccc(-c2cnn3ncccc23)n1 | FLT3 K663Q | binding | – | 1 µM | 88 |
| CCC(=O)N[C@H]1CC[C@@H](C(=O)N(C)c2ccc(-c3nc4ccccc4o3)cc2)C1 | FLT3 K663Q | cell-free assay | competition with immobilised ligand | 1 µM | 88 |
| Cc1cnc(Nc2ccc(C(=O)N3CCC(N4CCCC4)CC3)cc2)nc1-c1cc2ccccc2s1 | FLT3 D835V/ITD | binding | competition with immobilised ligand | 1 µM | 0.9 |
| O=C(Nc1cnc(Oc2ccc(F)cc2)nc1)N1CCc2ncccc2[C@@H]1c1ccc(F)cc1 | FLT3 autoinhibited | cell-free assay | competition with immobilised ligand | 1 µM | 90 |
| O=C(Nc1c[nH]nc1C(=O)NC1CCNCC1)c1cc(F)cc(F)c1 | FLT3 autoinhibited | binding | competition with immobilised ligand | 1 µM | 85 |
| COc1cnc(Nc2cccc(S(N)(=O)=O)c2)nc1N1CCN(c2ccccc2)C(=O)C1 | Receptor-type tyrosine-protein kinase FLT3 (FLT3, Homo sapiens, UniProt P36888, D835H) | binding | competition with immobilised ligand | 1 µM | 93 |
| COc1ccnn2ncc(-c3ccnc(N(C)C)n3)c12 | FLT3 autoinhibited | binding | – | 1 µM | 78 |
| O=C(c1ccc(Nc2nccc(-c3cc4ccccc4s3)n2)cc1)N1CCC(N2CCCC2)CC1 | FLT3 | binding | competition with immobilised ligand | 1 µM | 44 |
| CN(C)C(=O)Cn1cc(-c2nc(C3(c4ccc(-c5cnc(N)nc5)cc4)CC3)no2)cn1 | FLT3 D835V/ITD | cell-free assay | competition with immobilised ligand | 1 µM | 89 |
| O=C(c1ccc(Nc2ncc(Cl)c(-c3cc4ccccc4s3)n2)cc1)N1CCC(N2CCCC2)CC1 | Receptor-type tyrosine-protein kinase FLT3 (FLT3, Homo sapiens, UniProt P36888, F691L/ITD) | binding | competition with immobilised ligand | 1 µM | 2.7 |
| C[C@@H](c1ccc(-n2cnc3c(N)ncnc32)cc1)N1CCc2nn(C)c(Cc3ccccc3)c2C1=O | FLT3 R834Q | binding | competition with immobilised ligand | 0.1 µM | 88 |
| O=C(NCCCN1CCOCC1)c1ccc(Nc2ncc(Cl)c(-c3ccc(Cl)s3)n2)cc1 | FLT3 N841I | binding | competition with immobilised ligand | 1 µM | 0.6 |
| CCN1CCN(Cc2ccc(C(=O)Nc3ccc(C)c(Oc4ccc5c(c4)CC(=O)N5)c3)cc2C(F)(F)F)CC1 | FLT3 N841I | binding | competition with immobilised ligand | 1 µM | 81 |
| CNC(=O)[C@@H]1CC[C@@H](n2c(-c3ccc4cnccc4c3)nc3ccc(C(=O)NCc4cccc(C(N)=O)c4)cc32)C1 | FLT3 N841I | binding | competition with immobilised ligand | 1 µM | 100 |
| Nc1ncc2c(n1)-c1c([nH]c3ccc(C#CC4CC4)cc13)CCCC2 | FLT3 R834Q | binding | competition with immobilised ligand | 1 µM | 79 |
| CN1CCN(c2ccc(Nc3nccc(-c4cccc([N+](=O)[O-])c4)n3)cc2C(F)(F)F)CC1 | FLT3 N841I | binding | – | 10 µM | 0.05 |
| Cc1noc([C@H]2C[C@@H](c3ccc(C(F)(F)F)cc3)CN(C(=O)N3CCS(=O)(=O)C3)C2)n1 | FLT3 autoinhibited | cell-free assay | competition with immobilised ligand | 1 µM | 100 |
| c1cncc(-c2cccc(Nc3nccc(NC4CCCCC4)n3)c2)c1 | FLT3 N841I | binding | competition with immobilised ligand | 10 µM | 1.6 |

| SMILES | target | read-out | technique | tested at | remaining binding [%] |
| --- | --- | --- | --- | --- | --- |
| C=CC(=O)N1CCC(C(=O)NCC(=O)N2CCN(c3nc(-c4cnc(N)nc4C(F)F)nc(N4CCOCC4)n3)CC2)CC1 | FLT3 K663Q | binding | competition with immobilised ligand | 1 µM | 100 |
| O=C(c1ccc(Nc2ncc(Cl)c(-c3ccc(Cl)s3)n2)cc1)N1CCC(N2CCCC2)CC1 | FLT3 N841I | binding | competition with immobilised ligand | 1 µM | 0.4 |
| N[C@@H]1CCN(c2nccc(-c3cnn4ncccc34)n2)C1 | FLT3 N841I | binding | – | 1 µM | 79 |
| N#Cc1ccccc1CSc1nnc2c(n1)[nH]c1ccccc12 | FLT3 | binding | competition with immobilised ligand | 10 µM | 84 |
| COc1ncc2cc3ccccc3nc2c1C#N | Receptor-type tyrosine-protein kinase FLT3 (FLT3, Homo sapiens, UniProt P36888, ITD) | cell-free assay | competition with immobilised ligand | 5 µM | 94 |
| COCCOc1nc(-c2ccc(Cl)nc2)nc2c1CN(C(=O)c1ncn3ccccc13)CC2 | FLT3 D835V | cell-free assay | competition with immobilised ligand | 0.1 µM | 100 |
| O=C(NCCCN1CCOCC1)c1ccc(Nc2nccc(-c3cc4ccccc4s3)n2)cc1 | FLT3 D835Y | binding | competition with immobilised ligand | 1 µM | 18 |
| O=C(NCC1CCOCC1)c1n[nH]cc1NC(=O)c1c(F)cccc1F | FLT3 D835V | binding | competition with immobilised ligand | 1 µM | 100 |
| CN(c1nccc(-c2cnn3ncccc23)n1)C1CC1 | FLT3 D835Y | binding | – | 1 µM | 85 |
| CO[C@@H](C)c1c(Nc2ccc([C@H](N(C)C(=O)C3CCS(=O)(=O)CC3)C(F)(F)F)cc2)cnc2cc(Cl)nn12 | FLT3 K663Q | cell-free assay | competition with immobilised ligand | 1 µM | 100 |
| CN(C)c1nccc(-c2cnc3ncccn23)n1 | FLT3 D835V | binding | – | 1 µM | 68 |
| NS(=O)(=O)c1cc(NC(=O)C2(c3ccccc3Cl)CC2)ccc1Oc1cccc(Cl)c1 | FLT3 K663Q | cell-free assay | competition with immobilised ligand | 1 µM | 100 |
| CN(C)c1ncc(F)c(-c2cnn3ncccc23)n1 | FLT3 | binding | – | 1 µM | 100 |
| COc1cnc(Nc2cccc(S(N)(=O)=O)c2)nc1N1CCN(c2ccccc2)CC1 | FLT3 D835Y | binding | competition with immobilised ligand | 1 µM | 61 |
| C[C@@H]1CCN(c2nccc(-c3cnn4ncccc34)n2)C1 | FLT3 D835Y | binding | – | 1 µM | 100 |
| O=C(NCCCC1CCCCC1)c1ccc(CNC(=O)c2cnn(-c3ccccc3)c2C(F)(F)F)cc1 | FLT3 R834Q | cell-free assay | competition with immobilised ligand | 0.1 µM | 100 |
| CC1CCCN1c1nccc(-c2cnn3ncccc23)n1 (stereo not drawn) | FLT3 autoinhibited | binding | – | 1 µM | 100 |
| CN1CCN(c2ccc(Nc3nccc(-c4ccccc4)n3)cc2C(F)(F)F)CC1 | FLT3 D835V | binding | – | 10 µM | 0 |
